This note sets out measurements from ChEMBL document CHEMBL3244004, “Potential antitumor agents. 27. Quantitative structure--antileukemic (L1210) activity relationships for the omega-[4-(9-acridinylamino)phenyl]alkanoic acids” (J Med Chem, 1978).

SMILES strings stand for the structures. A value given as a limit tells only on which side of the number the result lay.

Data set [1] can be described thus: Logarithmic function of the retardation factor value of compound by reverse phase chromatography analysis. Type of data set: physicochemical. The essentials:
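Lipophilic-hydrophilic balance read by reversed-phase TLC, using a system described in an earlier report. R_m is calculated as log(1/R_f − 1). Each quoted figure is the mean of at least three determinations.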

Another data set has as its system Mus musculus. As to the kind of experiment: Toxicity in ip dosed C3H/DBA2F1 hybrid mouse allografted with mouse L1210 cells administered for 5 days measured up to 8 days. Type of data set: organism-based. Conditions: in vivo. The essentials: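 C3H/DBA2 F1 hybrid mice (18.5–22.5 g) bearing ip 10^5 L1210 cells were dosed ip once daily for 5 days, starting 24 h after inoculation, at 0.2 mL per dose. Doses were spaced 0.05 log units apart. Deaths before day 8 were taken as drug toxicity, and the dose lethal to 10% of animals (LD10) was derived.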

The subject of the next data set is L1210. As to the kind of experiment: Antitumor activity against mouse L1210 cells allografted in C3H/DBA2F1 hybrid mouse assessed as maximum increase of host life span administered as ip for 5 days relative to control. Type of data set: functional. The essentials: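 Mice (C3H/DBA2 F1 hybrid, 18.5–22.5 g; six per dose level) were inoculated ip with 10^5 L1210 cells. Ip treatment ran once daily on days 1–5, starting 24 h after inoculation, in 0.2 mL per dose. Doses were spaced 0.09 log units apart. ILS = T/C% − 100, significant if above 25%. Significant ILS values were regressed on log dose, and ILSmax was read at the LD10.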

In data set [1], `CCCCCS(=O)(=O)Nc1ccc(Nc2c3ccccc3nc3cc(NC(C)=O)ccc23)cc1` came in with a Rm of 0.59. This compound yielded an LD10 with Mus musculus of 40 mg/kg. Moreover, in the data set on L1210, the ILSmax amounted to 61% and the “log(ILSmax)” value is listed as 1.78.
Compound `CCCCS(=O)(=O)Nc1ccc(Nc2c3ccccc3nc3ccccc23)cc1` gave a Rm in data set [1] of 0.56. This compound also registered an LD10 in the data set with Mus musculus of 350 mg/kg. The ILSmax in the data set on L1210 is recorded as 66%.
Compound `O=C(O)CCCCCCc1ccc(Nc2c3ccccc3nc3ccccc23)cc1` returned a Rm in data set [1] of 0.79. For the same compound, in the data set on Mus musculus, the LD10 was found to be 90 mg/kg. Besides, in the data set with L1210, the ILSmax is 74% and the “log(ILSmax)” value is listed as 1.87.
With `NC(=O)CCCCCCc1ccc(Nc2c3ccccc3nc3ccccc23)cc1`, in data set [1], the Rm is listed as 0.58. In the data set on Mus musculus, the LD10 amounted to 110 mg/kg. For the same compound, in the data set on L1210, the ILSmax was 71% and the “log(ILSmax)” value came out at 1.85.
As for `CNc1ccc2c(Nc3ccc(OCCCC(=O)O)cc3)c3ccccc3nc2c1.Cl`, the Rm in data set [1] is 0.61. In the data set on Mus musculus, this compound came in with an LD10 of more than 500 mg/kg. In addition, in the data set with L1210, the ILSmax is listed as 30% and the “log(ILSmax)” value is reported as more than 1.48.
In turn, `Cl.O=C(O)CCCc1ccc(Nc2c3ccccc3nc3ccccc23)cc1` yielded a Rm in data set [1] of 0.59. Further, the LD10 with Mus musculus turned out to be 190 mg/kg. Further, in the data set with L1210, the ILSmax was determined as 213% and the “log(ILSmax)” value was found to be 2.33.
Turning to `CCC(=O)Nc1ccc2c(Nc3ccc(NS(C)(=O)=O)cc3)c3ccccc3nc2c1`, the Rm in data set [1] was 0.15. In the data set on Mus musculus, this compound yielded an LD10 of 55 mg/kg. In the data set on L1210, the ILSmax came out at 119% and the “log(ILSmax)” value was 2.08.
